Assay results taken from ChEMBL document CHEMBL3616441, “Discovery of a Selective and CNS Penetrant Negative Allosteric Modulator of Metabotropic Glutamate Receptor Subtype 3 with Antidepressant and Anxiolytic Activity in Rodents” (J Med Chem, 2015).
Calls of active or inactive are those of the source. The calls are words filed in the database; no cut-off is given here.

Columns and labels:
[1] = target: Metabotropic glutamate receptor 3 (Rattus norvegicus, UniProt P31422); test: Negative allosteric modulation of rat mGlu3 receptor assessed as calcium mobilization by cell based fluorescence assay; type: functional
Outline: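 Cell line stably expressing rat mGlu3 with the promiscuous G-protein Gα15. Calcium mobilization with fluorescence read-out, inhibition of the glutamate response. Full concentration-response curves, top concentration 30 μM. % Glu Max is the response with 30 μM test compound as a percentage of the maximal response to 100 μM glutamate. Values averaged over n-3.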

Brain = test: Fraction unbound in rat brain; type: ADME, tissue-based
[2] = target: Metabotropic glutamate receptor 3 (Rattus norvegicus) (UniProt P31422); test: Negative allosteric modulation of rat mGlu3 receptor assessed as amplitude response at 30 uM relative to glutamate
Outline: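 Calcium mobilization in cell line stably expressing rat mGlu3 with promiscuous Gα15; fluorescence read-out; amplitude of glutamate response with 30 μM test compound expressed as percentage of maximal response (100 μM glutamate); average of n = 3.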

[3] = target: Metabotropic glutamate receptor 5 (Rattus norvegicus) (UniProt P31424); test: Modulation of rat mGlu5 receptor assessed as assessed as calcium mobilization at 30 uM by cell based fluorescence assay; type: functional
Plasma = test: Fraction unbound in rat plasma; type: ADME, cell-free
[4] = Half life in rat at 0.2 mg/kg, iv administered as cassette dose; type: ADME, organism-based; settings: in vivo
[5] = target: Metabotropic glutamate receptor 5 (Rattus norvegicus) (UniProt P31424); test: Positive allosteric modulation of rat mGlu5 receptor assessed as calcium mobilization by cell based fluorescence assay; type: functional
[6] = target: Metabotropic glutamate receptor 5 (Rattus norvegicus, UniProt P31424); test: Modulation of rat mGlu5 receptor assessed as calcium mobilization by cell based fluorescence assay; type: functional
Outline: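 Calcium mobilization assay with fluorescence read-out in cells expressing mGlu5; full concentration-response curves; % Glu Max is the amplitude of response with 30 μM test compound as a percentage of the maximal response to 100 μM glutamate; values averaged over n-3.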

[7] = Plasma clearance in rat at 0.2 mg/kg, iv administered as cassette dose; type: ADME, organism-based
[8] = Volume of distribution at steady state in rat at 0.2 mg/kg, iv administered as cassette dose; type: ADME, organism-based; settings: in vivo, read-out: Vdss
[9] = target: Metabotropic glutamate receptor 5 (Rattus norvegicus) (UniProt P31424); test: Negative allosteric modulation of rat mGlu5 receptor assessed as calcium mobilization by cell based fluorescence assay; type: functional

Metabotropic glutamate receptor 3, sequence (P31422 whole entry): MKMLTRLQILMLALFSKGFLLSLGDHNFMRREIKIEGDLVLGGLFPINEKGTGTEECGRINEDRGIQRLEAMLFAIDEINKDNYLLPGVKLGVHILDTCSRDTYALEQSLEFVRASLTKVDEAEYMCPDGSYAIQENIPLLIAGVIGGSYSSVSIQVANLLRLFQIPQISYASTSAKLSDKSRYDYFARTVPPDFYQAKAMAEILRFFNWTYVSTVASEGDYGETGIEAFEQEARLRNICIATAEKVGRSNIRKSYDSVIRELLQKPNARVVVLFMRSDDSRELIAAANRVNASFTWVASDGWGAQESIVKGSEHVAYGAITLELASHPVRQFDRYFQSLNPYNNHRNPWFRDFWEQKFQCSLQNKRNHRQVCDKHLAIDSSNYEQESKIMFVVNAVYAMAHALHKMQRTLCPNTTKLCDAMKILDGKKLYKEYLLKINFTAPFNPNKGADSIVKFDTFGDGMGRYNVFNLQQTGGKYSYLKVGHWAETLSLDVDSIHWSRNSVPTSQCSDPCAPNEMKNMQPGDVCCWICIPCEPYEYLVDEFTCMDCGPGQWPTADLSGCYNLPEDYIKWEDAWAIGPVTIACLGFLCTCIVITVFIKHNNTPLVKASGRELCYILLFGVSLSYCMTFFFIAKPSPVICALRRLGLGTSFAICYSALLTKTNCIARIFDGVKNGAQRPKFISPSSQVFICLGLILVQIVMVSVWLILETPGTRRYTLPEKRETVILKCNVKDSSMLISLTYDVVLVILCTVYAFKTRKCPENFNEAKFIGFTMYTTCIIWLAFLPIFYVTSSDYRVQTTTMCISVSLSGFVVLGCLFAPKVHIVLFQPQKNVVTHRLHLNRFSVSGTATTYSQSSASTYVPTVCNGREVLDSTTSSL
Metabotropic glutamate receptor 3 (Rattus norvegicus), sequence (P31422 23-879 limits assumed): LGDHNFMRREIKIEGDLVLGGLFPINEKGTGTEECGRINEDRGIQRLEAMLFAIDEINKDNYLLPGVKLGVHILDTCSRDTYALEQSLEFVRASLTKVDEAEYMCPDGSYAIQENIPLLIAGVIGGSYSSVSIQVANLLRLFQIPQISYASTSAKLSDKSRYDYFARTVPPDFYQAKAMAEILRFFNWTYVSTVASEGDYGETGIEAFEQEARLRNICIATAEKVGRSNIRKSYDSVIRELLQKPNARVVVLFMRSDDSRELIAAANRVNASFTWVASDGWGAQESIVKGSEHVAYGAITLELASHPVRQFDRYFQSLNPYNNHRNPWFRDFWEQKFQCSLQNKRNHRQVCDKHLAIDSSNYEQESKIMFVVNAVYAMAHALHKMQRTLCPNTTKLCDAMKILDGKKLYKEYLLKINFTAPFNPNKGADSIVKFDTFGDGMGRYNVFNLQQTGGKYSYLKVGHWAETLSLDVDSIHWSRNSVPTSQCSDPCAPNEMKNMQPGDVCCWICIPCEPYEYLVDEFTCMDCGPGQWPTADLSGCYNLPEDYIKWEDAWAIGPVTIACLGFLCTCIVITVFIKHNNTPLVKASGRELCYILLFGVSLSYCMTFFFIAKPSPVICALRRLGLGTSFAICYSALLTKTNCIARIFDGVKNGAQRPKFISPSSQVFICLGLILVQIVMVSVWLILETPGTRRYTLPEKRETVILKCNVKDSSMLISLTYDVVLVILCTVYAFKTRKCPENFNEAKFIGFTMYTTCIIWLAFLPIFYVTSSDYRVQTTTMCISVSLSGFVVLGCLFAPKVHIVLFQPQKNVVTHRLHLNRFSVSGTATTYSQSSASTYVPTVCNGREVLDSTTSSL
Metabotropic glutamate receptor 5 (Rattus norvegicus), sequence (P31424 21-1203 limits assumed): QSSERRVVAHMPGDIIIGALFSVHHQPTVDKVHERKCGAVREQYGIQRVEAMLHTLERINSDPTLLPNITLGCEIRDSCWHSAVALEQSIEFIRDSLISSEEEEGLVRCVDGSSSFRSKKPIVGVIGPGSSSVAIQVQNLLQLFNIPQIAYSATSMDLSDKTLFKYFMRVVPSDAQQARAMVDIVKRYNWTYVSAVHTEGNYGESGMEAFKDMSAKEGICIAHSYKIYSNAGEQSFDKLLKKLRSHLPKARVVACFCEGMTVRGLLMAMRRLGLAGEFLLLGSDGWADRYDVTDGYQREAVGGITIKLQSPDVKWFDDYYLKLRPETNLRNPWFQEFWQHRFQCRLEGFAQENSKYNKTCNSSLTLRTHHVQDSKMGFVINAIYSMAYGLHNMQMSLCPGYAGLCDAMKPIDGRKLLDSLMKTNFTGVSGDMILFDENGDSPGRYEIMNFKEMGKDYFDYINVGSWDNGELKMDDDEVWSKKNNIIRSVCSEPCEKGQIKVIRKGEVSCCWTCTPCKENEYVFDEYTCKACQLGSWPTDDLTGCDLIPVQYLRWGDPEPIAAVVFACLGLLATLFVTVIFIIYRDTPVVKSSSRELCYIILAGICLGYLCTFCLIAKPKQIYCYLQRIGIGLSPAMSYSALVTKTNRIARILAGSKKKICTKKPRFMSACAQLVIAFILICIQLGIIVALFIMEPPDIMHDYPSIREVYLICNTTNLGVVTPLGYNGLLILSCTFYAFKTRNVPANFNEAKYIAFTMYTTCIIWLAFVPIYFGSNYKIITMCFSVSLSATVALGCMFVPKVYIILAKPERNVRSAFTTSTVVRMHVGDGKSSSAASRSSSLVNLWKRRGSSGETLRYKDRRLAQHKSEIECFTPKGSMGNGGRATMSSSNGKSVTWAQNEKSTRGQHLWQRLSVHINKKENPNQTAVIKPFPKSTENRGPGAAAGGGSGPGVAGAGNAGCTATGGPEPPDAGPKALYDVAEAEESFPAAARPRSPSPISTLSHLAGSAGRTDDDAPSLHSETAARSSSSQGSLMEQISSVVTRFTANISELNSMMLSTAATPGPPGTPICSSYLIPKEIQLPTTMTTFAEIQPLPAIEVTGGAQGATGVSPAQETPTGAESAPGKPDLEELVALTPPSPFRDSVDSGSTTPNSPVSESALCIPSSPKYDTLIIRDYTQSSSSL
Metabotropic glutamate receptor 5, sequence (P31424 whole entry): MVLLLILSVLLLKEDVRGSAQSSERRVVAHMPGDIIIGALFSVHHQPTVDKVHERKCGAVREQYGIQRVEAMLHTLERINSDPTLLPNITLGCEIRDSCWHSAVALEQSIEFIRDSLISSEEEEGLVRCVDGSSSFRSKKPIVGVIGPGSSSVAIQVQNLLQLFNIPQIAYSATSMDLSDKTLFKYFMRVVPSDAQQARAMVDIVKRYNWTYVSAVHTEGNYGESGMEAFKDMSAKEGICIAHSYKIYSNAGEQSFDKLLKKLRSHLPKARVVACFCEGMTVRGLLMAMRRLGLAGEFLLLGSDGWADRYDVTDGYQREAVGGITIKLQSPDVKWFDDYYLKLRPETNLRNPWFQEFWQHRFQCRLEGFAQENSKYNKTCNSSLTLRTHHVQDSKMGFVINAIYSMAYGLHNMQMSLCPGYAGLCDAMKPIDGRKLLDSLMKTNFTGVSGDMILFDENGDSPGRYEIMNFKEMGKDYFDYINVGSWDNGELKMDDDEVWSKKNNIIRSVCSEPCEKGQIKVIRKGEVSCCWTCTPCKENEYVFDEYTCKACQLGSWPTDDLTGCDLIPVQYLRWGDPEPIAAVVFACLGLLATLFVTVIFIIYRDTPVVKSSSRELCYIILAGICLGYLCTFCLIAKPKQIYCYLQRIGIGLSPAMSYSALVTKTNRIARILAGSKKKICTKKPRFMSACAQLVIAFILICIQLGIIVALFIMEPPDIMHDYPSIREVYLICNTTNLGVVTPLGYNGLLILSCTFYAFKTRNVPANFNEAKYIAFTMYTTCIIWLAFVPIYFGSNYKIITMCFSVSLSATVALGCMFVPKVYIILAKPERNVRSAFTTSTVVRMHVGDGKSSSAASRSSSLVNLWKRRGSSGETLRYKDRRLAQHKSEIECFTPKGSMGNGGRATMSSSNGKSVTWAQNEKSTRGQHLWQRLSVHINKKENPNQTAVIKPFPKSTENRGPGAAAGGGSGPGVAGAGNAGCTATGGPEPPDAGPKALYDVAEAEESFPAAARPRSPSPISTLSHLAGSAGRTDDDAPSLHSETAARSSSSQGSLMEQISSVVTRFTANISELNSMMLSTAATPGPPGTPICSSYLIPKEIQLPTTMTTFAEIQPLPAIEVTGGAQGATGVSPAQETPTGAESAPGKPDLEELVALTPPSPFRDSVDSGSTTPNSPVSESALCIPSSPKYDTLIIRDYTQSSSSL

Structure (SMILES)	IC50 [1] [nM]	Fu (Brain)	Activity [2] [%]	Activity [3] [%]	Fu (Plasma)	half-life [4] [h]	Activity [5]	EC50 [6] [nM]	clearance [7] [mL/min/kg]	Vd [8] [L/kg]	Activity [9]
C[C@@H]1CN(c2cc(F)cc(C#N)c2)C(=O)c2cc(COc3ccc(Cl)cn3)nn21	315	0.032	1.92	28	0.045	3.23	Active	1040	13	2.2	–
C[C@@H]1CN(c2cccc(F)c2F)C(=O)c2cc(COc3ccc(F)cn3)nn21	184	–	2.15	21	0.092	–	–	2110	–	–	Active
C[C@@H]1CN(c2ccc(F)cc2)C(=O)c2cc(COc3ccc(F)cn3)nn21	539	–	1.71	46.5	0.135	1.47	–	> 10000	82	6.6	Active
C[C@@H]1CN(c2ccccc2F)C(=O)c2cc(COc3ccc(F)cn3)nn21	162	–	1.53	29.1	0.098	–	–	> 10000	–	–	Active
Cc1cccc(OCc2cc3n(n2)[C@H](C)CN(c2ccc(F)cc2)C3=O)c1	1440	–	2.35	39.7	–	–	–	> 10000	–	–	Active
C[C@@H]1CN(c2ccc(F)cc2)C(=O)c2cc(COc3ccc(Cl)cn3)nn21	605	–	1.84	81.4	0.034	2.35	Active	2920	29	5.2	–
COc1ccccc1N1C[C@@H](C)n2nc(COc3ccc(F)cn3)cc2C1=O	339	–	1.49	3.28	–	–	–	301	–	–	Active
C[C@@H]1CN(c2cc(F)ccc2F)C(=O)c2cc(COc3ccc(F)cn3)nn21	123	–	2.62	18.8	0.089	–	–	> 10000	–	–	Active
C[C@@H]1CN(c2cccnc2)C(=O)c2cc(COc3ccc(F)cn3)nn21	436	–	0.64	46.3	–	–	–	> 10000	–	–	Active
Cc1ccc(N2C[C@@H](C)n3nc(COc4ccc(F)cn4)cc3C2=O)cc1	269	–	1.04	54.8	–	–	–	> 10000	–	–	Active
COc1ccccc1N1C[C@@H](C)n2nc(COc3ccc(Cl)cn3)cc2C1=O	690	–	1.29	58.5	–	–	–	> 10000	–	–	Active
C[C@@H]1CN(c2ccc(F)cc2)C(=O)c2cc(COc3ccc(F)cc3)nn21	462	–	2.09	87	0.06	1.58	Active	92	40	3.5	–
C[C@@H]1CN(c2cnccc2F)C(=O)c2cc(COc3ccc(Cl)cn3)nn21	482	–	1.45	–	0.085	–	–	> 30000	–	–	–
C[C@@H]1CN(c2ccccn2)C(=O)c2cc(COc3ccc(Cl)cn3)nn21	328	–	1.07	–	0.051	–	–	> 30000	–	–	–
C[C@@H]1CN(c2cccnc2)C(=O)c2cc(COc3ccc(Cl)cn3)nn21	608	–	1.73	–	0.118	0.35	–	> 30000	50	1.2	–
Cc1cccc(N2C[C@@H](C)n3nc(COc4ccc(F)cn4)cc3C2=O)c1	216	–	1.93	36.6	0.051	–	–	> 10000	–	–	Active
